ChEMBL document CHEMBL1158469 (J Med Chem, 2009)
The source made the active and inactive calls. The rule behind the calls is not given here.

Tests used:
[1] = Induction of apoptosis in human BP3 cells after 1 to 2 days by FITC-annexin V and propidium iodide assay; format: functional, cell-based
[2] = target: Bcl-2-like protein 1 (Homo sapiens) (UniProt Q07817); test: Inhibition of Bcl-xL at 200 uM by 1D 1H NMR binding assay
[3] = Cytotoxicity against wild type mouse fibroblast assessed as induction of cell death at 10 uM by FITC-annexin V and propidium iodide assay; format: cell-based
Outline: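 Wild-type MEFs seeded at half a million per well in DMEM with 10% FCS. Next day compound added at 0, 2.5, 5.0, 7.5 or 10 μM. On the following day, floating and trypsinized adherent cells were pooled and stained with Annexin V-FITC and PI in binding buffer. Analyzed by flow cytometry, with double-negative cells counted as viable.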

[4] = test system: Mus musculus; test: Induction of spleen weight shrinkage in human Bcl2 expressing B6 transgenic mouse at 72 umol/kg, ip administered as single dose after 24 hrs; format: functional
Outline: (§1)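 Age- and sex-matched B6Bcl2 transgenic mice (human BCL-2/IgH minigene, B cells accumulating in spleen), free of aggressive lymphoma. Single ip injection at 72 μmol/kg in 500 μL ethanol:Cremophor EL:saline 10:10:80; controls got vehicle alone. Killed with Avertin after 24 h and spleen weighed. Shrinkage expressed as percentage of maximum spleen-weight reduction.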

[5] = test system: Mus musculus; test: Reduction of spleen weight in human Bcl2 expressing B6 transgenic mouse at 72 umol/kg, ip administered as single dose after 24 hrs; format: functional; design: scale not given: the % may be the effect or the level left; outline: as §1
[6] = test system: NCI-H460; test: Cytotoxicity against human H460 cells assessed as cell viability after 72 hrs by ATP-LITE assay; format: functional, cell-based; details: NCI-H460, 72 h
Outline: (§2)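 ATP-LITE viability readout. Seeded 24 h before dosing (H460, H1299 at 2000 cells/well; PC3 at 3000 cells/well) in 12F2 or RPMI1640 with 5 mM L-glutamine, 5% FBS and pen/strep. Fresh 5% medium added, then compounds in 0.1% DMSO final. Viability read after 72 h treatment and normalized to DMSO-treated cells.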

[7] = Cytotoxicity against human H1299 cells assessed as cell viability after 72 hrs by ATP-LITE assay; format: functional, cell-based; details: NCI-H1299, 72 h; outline: as §2
[8] = Cytotoxicity against Bax/Bak double knockout mouse fibroblast assessed as induction of cell death at 10 uM by FITC-annexin V and propidium iodide assay; format: cell-based
Outline: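 MEFs (wild-type and Bax/Bak double knockout) seeded at half a million per well in DMEM with 10% FCS; next day compound added at final 0, 2.5, 5.0, 7.5 and 10 μM. After about one day, floating and trypsinised adherent cells were pooled and stained with Annexin V-FITC and PI. Flow cytometry scored Annexin V-negative/PI-negative cells as viable.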

[9] = Induction of apoptosis in human RS11846 cells after 1 to 2 days by FITC-annexin V and propidium iodide assay; format: functional, cell-based
[10] = Cytotoxicity against human PC3-ML cells assessed as cell viability after 72 hrs by ATP-LITE assay; format: functional, cell-based; outline: as §2
[11] = test system: Mus musculus; test: Toxicity in BALB/c mouse assessed as weight loss at 25 mg/kg, ip administered as single dose after 14 days; format: organism-based; design: dose 25 mg/kg, route intraperitoneal; details: in vivo, 336 h
[12] = test system: Mus musculus; test: Toxicity in human Bcl2 expressing B6 transgenic mouse assessed as weight loss at 42 umol/kg, ip administered as single dose; format: organism-based; details: in vivo
[13] = test system: Mus musculus; test: Toxicity in BALB/c mouse assessed as mortality at 100 mg/kg, ip administered as single dose after 14 days; format: organism-based; design: dose 100 mg/kg, route intraperitoneal; details: in vivo, 336 h
[14] = Stability in rat liver microsome at 4 uM after 1 hr; format: ADME; details: liver microsomes, read-out: Stability
Outline: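 Compound incubated for 1 h in rat microsomal preparations; percentage of parent remaining was reported.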

[15] = Stability in rat plasma after 1 hr at 37.5 degC; format: ADME, cell-free; details: read-out: Stability
Outline: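 Compound incubated in rat plasma for 1 h; percentage of parent remaining was reported.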

[16] = Membrane permeability assessed as drug permeation at 100 uM at pH 7.2 after 8 hrs by PAMPA; format: ADME; details: pH 7.2, 8 h
[17] = test system: Mus musculus; test: Toxicity in BALB/c mouse assessed as mortality at 75 mg/kg, ip administered as single dose after 14 days; format: organism-based; design: dose 75 mg/kg, route intraperitoneal; details: in vivo, 336 h
[18] = test system: Mus musculus; test: Toxicity in BALB/c mouse assessed as weight loss at 75 mg/kg, ip after 5 days; format: organism-based; design: dose 75 mg/kg, route intraperitoneal; details: in vivo, 120 h
Outline: (§3)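 Tolerability study in five mice given a single ip dose of 100, 75, 50 or 25 mg/kg. Animals observed for 14 days, recording body weight loss as morbidity and mortality.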

[19] = test system: Mus musculus; test: Toxicity in BALB/c mouse assessed as weight loss at 50 mg/kg, ip administered as single dose after 14 days; format: organism-based; design: dose 50 mg/kg, route intraperitoneal; details: in vivo, 336 h; outline: as §3
[20] = test system: Mus musculus; test: Toxicity in BALB/c mouse assessed as mortality at 50 mg/kg, ip administered as single dose after 14 days; format: organism-based; design: dose 50 mg/kg, route intraperitoneal; details: in vivo, 336 h
[21] = test system: Mus musculus; test: Toxicity in human Bcl2 expressing B6 transgenic mouse administered as single dose at 72 umol/kg, ip after 24 hrs; format: organism-based; details: in vivo
[22] = test system: Mus musculus; test: Toxicity in mouse assessed as reduction of spleen weight at 42 mg/kg, ip; format: organism-based; design: dose 42 mg/kg, route intraperitoneal; details: in vivo
Outline: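 B6Bcl2 transgenic mice, six per group, given a single ip dose of 42 mg/kg (60 μmol/kg) in ethanol:Cremophor EL:saline 10:10:80; six vehicle-injected controls. Spleens weighed 24 h after injection. Data are means ± S.E. (n = 6).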

[23] = test system: Mus musculus; test: Toxicity in BALB/c mouse assessed as mortality at 25 mg/kg, ip administered as single dose after 14 days; format: organism-based; design: dose 25 mg/kg, route intraperitoneal; details: in vivo, 336 h
[24] = Chemical stability after 60 days at room temperature by HPLC/LC-MS analysis; format: physicochemical; details: 1440 h
Outline: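 Solid compounds stored in air at room temperature for 60 days. Stability followed by HPLC combined with LC-MS.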

[25] = test system: Mus musculus; test: Gastrointestinal toxicity in human Bcl2 expressing B6 transgenic mouse at 50 mg/kg, ip administered as single dose after 24 hrs; format: organism-based; design: dose 50 mg/kg, route intraperitoneal; details: in vivo
[26] = test system: Mus musculus; test: Toxicity in BALB/c mouse assessed as recovery of weight loss administered as single ip dose after 14 days; format: organism-based; details: in vivo, 336 h; outline: as §3
[27] = test system: Mus musculus; test: Toxicity in human Bcl2 expressing B6 transgenic mouse assessed as gastrointestinal toxicity at 42 umol/kg, ip administered as single dose; format: organism-based; details: in vivo
[28] = test system: Mus musculus; test: Reduction of spleen weight in human Bcl2 expressing B6 transgenic mouse at 42 umol/kg, ip administered as single dose after 24 hrs; format: functional; design: scale not given: the % may be the effect or the level left
[29] = target: T1, Bcl-2-related protein A1 (Homo sapiens, UniProt Q16548); test: Displacement of F-BakBH3 from Bfl-1 by fluorescence polarization assay
T1 sequence (Q16548 whole entry): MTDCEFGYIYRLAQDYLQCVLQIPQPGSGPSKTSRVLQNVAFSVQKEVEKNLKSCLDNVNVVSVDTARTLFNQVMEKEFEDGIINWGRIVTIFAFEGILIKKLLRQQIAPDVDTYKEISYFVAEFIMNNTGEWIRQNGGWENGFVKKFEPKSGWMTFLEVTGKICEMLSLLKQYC

Sequence of Bcl-2-like protein 1 (Homo sapiens) (Q07817 whole entry): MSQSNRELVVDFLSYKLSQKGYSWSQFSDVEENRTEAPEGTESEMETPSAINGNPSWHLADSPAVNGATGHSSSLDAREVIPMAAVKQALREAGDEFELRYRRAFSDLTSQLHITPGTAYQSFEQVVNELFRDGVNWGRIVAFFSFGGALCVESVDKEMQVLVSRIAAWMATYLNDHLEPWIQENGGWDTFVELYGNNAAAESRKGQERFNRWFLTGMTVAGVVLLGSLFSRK

Row | Structure (SMILES) | EC50 [1] [µM] | Activity [2] | Activity [3] | Activity [4] | Activity [5] | EC50 [6] [µM] | EC50 [9] [µM] | EC50 [10] [µM] | remaining at 1 h, 4 µM [14] [%] | remaining at 1 h [15] [%] | logPe [16] [log cm/s] | Activity [21] | Stability [24] | other results
1 | Cc1cc2c(C(C)C)c(O)c(O)c(C=O)c2c(O)c1-c1c(C)cc2c(C(C)C)c(O)c(O)c(C=O)c2c1O [GOSSYPOL] | 1.42 | Active | Active | <=40% | <=20% | 3 | 4.2 | 3.1 |  |  |  |  |  | EC50 [7]: 6 µM; Activity [8]: Active
2 | Cc1cc2c(C(=O)NCC(C)c3ccccc3)c(O)c(O)cc2c(O)c1-c1c(C)cc2c(C(=O)NCC(C)c3ccccc3)c(O)c(O)cc2c1O (centres undefined) |  | Active | 80% | 85% | 40% |  |  |  | 76 | 96 | -7.51 | Toxic | Stable | Activity [11]: Non-toxic; Activity [12]: 7.8%; Activity [13]: Non-toxic; Activity [17]: Non-toxic; Activity [18]: Non-toxic; Activity [19]: <= 15%; Activity [20]: Non-toxic; Activity [22]: Non-toxic; Activity [23]: Non-toxic; Activity [25]: Toxic; Activity [26]: 80%; Activity [27]: Non-toxic; Activity [28]: 70%
3 | Cc1cc2c(C(C)C)c(O)c(O)cc2c(O)c1-c1c(C)cc2c(C(C)C)c(O)c(O)cc2c1O [APOGOSSYPOL] | 4.7 |  |  | <=40% | <=20% | 3.5 | 5 | 10.4 | 64 | 53 | -7.16 | Non-toxic | Stable | IC50 [29]: > 10 µM
